Source: ChEMBL document CHEMBL2434944, “Novel acetamidothiazole derivatives: synthesis and in vitro anticancer evaluation” (Eur J Med Chem, 2013)

Tests used:
UACC-62 = test: Growth inhibition of human UACC62 cells assessed as cell growth at 10^-5 M after 48 hrs by sulforhodamine B assay relative to control; type: functional; conditions: UACC-62, 48 h, read-out: Activity
Outline: (§1)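 NCI-60 single-dose screen, 10^-5 M final. Cells grown in RPMI 1640 with 5% FBS and 2 mM L-glutamine, seeded at 5,000–40,000 cells/well by doubling time. Preincubated 24 h at 37°C, 5% CO2. Compound in DMSO, diluted in medium with gentamicin, then 48 h exposure. Fixed with cold TCA, SRB stained, A515 read. Percent growth vs untreated control, time-zero plate corrected.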

CAKI-1 = test: Growth inhibition of human CAKI-1 cells assessed as cell growth at 10^-5 M after 48 hrs by sulforhodamine B assay relative to control; type: functional; conditions: CAKI-1, 48 h, read-out: Activity
Outline: (§2)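 NCI-60 single-dose screen at 10^-5 M. Cells grown in RPMI 1640 with 5% FBS and 2 mM L-glutamine, plated at 5,000–40,000 cells/well according to doubling time, and preincubated 24 h at 37°C, 5% CO2. Compound dissolved in DMSO and added. Exposure 48 h. Adherent cells fixed with cold TCA (10% final), suspension cells with 16% final TCA. Read-out is 0.4% SRB staining, dye solubilised in 10 mM Tris, absorbance at 515 nm. Percent growth is calculated against the time-zero plate and untreated control.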

RPMI-8226 = test: Growth inhibition of human RPMI8226 cells assessed as cell growth at 10^-5 M after 48 hrs by sulforhodamine B assay relative to control; type: functional; conditions: RPMI-8226, 48 h, read-out: Activity; outline: as §2
A498 = test: Growth inhibition of human A498 cells assessed as cell growth at 10^-5 M after 48 hrs by sulforhodamine B assay relative to control; type: functional; conditions: A498, 48 h, read-out: Activity; outline: as §2
OVCAR-5 = test: Growth inhibition of human OVCAR5 cells assessed as cell growth at 10^-5 M after 48 hrs by sulforhodamine B assay relative to control; type: functional; conditions: OVCAR-5, 48 h, read-out: Activity; outline: as §2
K562 = test: Growth inhibition of human K562 cells assessed as cell growth at 10^-5 M after 48 hrs by sulforhodamine B assay relative to control; type: functional; conditions: K562, 48 h, read-out: Activity; outline: as §2
NCI-H322M = test: Growth inhibition of human NCI-H322M cells assessed as cell growth at 10^-5 M after 48 hrs by sulforhodamine B assay relative to control; type: functional; conditions: read-out: Activity; outline: as §2
Thymidylate synthase = Thymidylate synthase (Homo sapiens, UniProt P04818); test: Inhibition of human thymidylate synthase
Chain of Thymidylate synthase (P04818 whole entry): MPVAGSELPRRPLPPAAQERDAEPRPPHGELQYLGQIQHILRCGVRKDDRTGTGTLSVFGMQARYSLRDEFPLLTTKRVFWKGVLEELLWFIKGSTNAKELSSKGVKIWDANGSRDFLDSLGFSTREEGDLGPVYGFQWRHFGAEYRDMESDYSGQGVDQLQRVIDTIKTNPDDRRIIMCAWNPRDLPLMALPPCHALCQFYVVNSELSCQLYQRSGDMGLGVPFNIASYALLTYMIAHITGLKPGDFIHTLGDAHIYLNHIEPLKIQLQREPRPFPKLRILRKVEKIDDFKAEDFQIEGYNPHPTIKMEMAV

HCT-15 = test: Growth inhibition of human HCT15 cells assessed as cell growth at 10^-5 M after 48 hrs by sulforhodamine B assay relative to control; type: functional; conditions: HCT-15, 48 h, read-out: Activity; outline: as §2
[1] = biological target: T1, Leukotriene A-4 hydrolase (Homo sapiens, UniProt P09960); test: Inhibition of human leukotriene A-4 hydrolase
T1 sequence (P09960 whole entry): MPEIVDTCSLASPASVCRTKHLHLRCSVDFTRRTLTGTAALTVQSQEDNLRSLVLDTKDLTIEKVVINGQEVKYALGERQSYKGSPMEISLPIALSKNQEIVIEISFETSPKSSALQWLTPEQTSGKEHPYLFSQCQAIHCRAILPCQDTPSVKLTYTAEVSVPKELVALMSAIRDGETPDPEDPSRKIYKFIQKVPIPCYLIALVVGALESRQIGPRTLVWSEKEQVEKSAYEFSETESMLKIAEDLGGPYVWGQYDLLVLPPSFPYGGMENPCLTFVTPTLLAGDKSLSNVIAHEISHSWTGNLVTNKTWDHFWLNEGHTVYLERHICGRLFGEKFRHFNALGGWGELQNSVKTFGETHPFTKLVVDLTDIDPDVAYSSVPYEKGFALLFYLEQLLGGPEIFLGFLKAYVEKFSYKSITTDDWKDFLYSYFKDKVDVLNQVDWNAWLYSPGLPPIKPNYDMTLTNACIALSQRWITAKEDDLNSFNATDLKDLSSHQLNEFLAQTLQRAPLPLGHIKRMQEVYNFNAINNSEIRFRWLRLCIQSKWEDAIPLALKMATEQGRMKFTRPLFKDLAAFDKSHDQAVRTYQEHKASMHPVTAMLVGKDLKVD

MOLT-4 = test: Growth inhibition of human MOLT4 cells assessed as cell growth at 10^-5 M after 48 hrs by sulforhodamine B assay relative to control; type: functional; conditions: MOLT-4, 48 h, read-out: Activity; outline: as §2
UACC-257 = test: Growth inhibition of human UACC257 cells assessed as cell growth at 10^-5 M after 48 hrs by sulforhodamine B assay relative to control; type: functional; conditions: UACC-257, 48 h, read-out: Activity; outline: as §1
COLO 205 = test: Growth inhibition of human COLO205 cells assessed as cell growth at 10^-5 M after 48 hrs by sulforhodamine B assay relative to control; type: functional; conditions: COLO 205, 48 h, read-out: Activity; outline: as §2
HCT-116 = test: Growth inhibition of human HCT116 cells assessed as cell growth at 10^-5 M after 48 hrs by sulforhodamine B assay relative to control; type: functional; conditions: HCT-116, 48 h, read-out: Activity; outline: as §2
OVCAR-8 = test: Growth inhibition of human OVCAR8 cells assessed as cell growth at 10^-5 M after 48 hrs by sulforhodamine B assay relative to control; type: functional; conditions: OVCAR-8, 48 h, read-out: Activity; outline: as §2
OVCAR-3 = test: Growth inhibition of human OVCAR3 cells assessed as cell growth at 10^-5 M after 48 hrs by sulforhodamine B assay relative to control; type: functional; conditions: OVCAR-3, 48 h, read-out: Activity; outline: as §2
NCI-H23 = test: Growth inhibition of human NCI-H23 cells assessed as cell growth at 10^-5 M after 48 hrs by sulforhodamine B assay relative to control; type: functional; conditions: NCI-H23, 48 h, read-out: Activity; outline: as §2
TK-10 = test: Growth inhibition of human TK10 cells assessed as cell growth at 10^-5 M after 48 hrs by sulforhodamine B assay relative to control; type: functional; conditions: TK-10, 48 h, read-out: Activity; outline: as §1
HT-29 = test: Growth inhibition of human HT-29 cells assessed as cell growth at 10^-5 M after 48 hrs by sulforhodamine B assay relative to control; type: functional; conditions: HT-29, 48 h, read-out: Activity; outline: as §2
SK-MEL-2 = test: Growth inhibition of human SK-MEL-2 cells assessed as cell growth at 10^-5 M after 48 hrs by sulforhodamine B assay relative to control; type: functional; conditions: SK-MEL-2, 48 h, read-out: Activity; outline: as §2
HOP-62 = test: Growth inhibition of human HOP62 cells assessed as cell growth at 10^-5 M after 48 hrs by sulforhodamine B assay relative to control; type: functional; conditions: HOP-62, 48 h, read-out: Activity; outline: as §2
MCF7 = test: Growth inhibition of human MCF7 cells assessed as cell growth at 10^-5 M after 48 hrs by sulforhodamine B assay relative to control; type: functional; conditions: MCF7, 48 h, read-out: Activity; outline: as §2
PC-3 = test: Growth inhibition of human PC3 cells assessed as cell growth at 10^-5 M after 48 hrs by sulforhodamine B assay relative to control; type: functional; conditions: PC-3, 48 h, read-out: Activity; outline: as §2

Structure (SMILES)	growth at 10 µM (UACC-62)	growth at 10 µM (CAKI-1)	growth at 10 µM (RPMI-8226)	growth at 10 µM (A498)	growth at 10 µM (OVCAR-5)	growth at 10 µM (K562)	growth at 10 µM (NCI-H322M)	Ki (Thymidylate synthase)	growth at 10 µM (HCT-15)	Ki [1]	growth at 10 µM (MOLT-4)	growth at 10 µM (UACC-257)	growth at 10 µM (COLO 205)	growth at 10 µM (HCT-116)	growth at 10 µM (OVCAR-8)	growth at 10 µM (OVCAR-3)	growth at 10 µM (NCI-H23)	growth at 10 µM (TK-10)	growth at 10 µM (HT-29)	growth at 10 µM (SK-MEL-2)	also measured
Cc1ccc(-c2csc(=N)n2CC(=O)N2CCOCC2)cc1	98.1%	89.2%	92.8%	95.1%	102%	100%	111%	4.06 µM	98.1%	3.56 µM	99.7%	103%	113%	101%	108%	108%	97.3%	126%	109%	111%	growth at 10 µM (HOP-62): 112%; growth at 10 µM (MCF7): 97.8%; growth at 10 µM (PC-3): 78.9%
CN1CCN(C(=O)Cn2c(-c3ccccc3)csc2=N)CC1	85.9%	70.4%	92.5%	92.6%	110%	98.2%	90.2%	1.14 µM	87.6%	0.629 µM	95.2%	106%	103%	91.6%	92.9%	95.4%	90%	140%	83.8%	118%	growth at 10 µM (HOP-62): 88.9%; growth at 10 µM (MCF7): 81.4%; growth at 10 µM (PC-3): 82.1%
N=c1scc(-c2ccccc2)n1CC(=O)N1CCOCC1	92.5%	76.2%	95.4%	117%	96.3%	89.2%	97.9%	6.22 µM	99.2%	8.65 µM	95.2%	111%	107%	98.6%	94.8%	97%	95.8%	132%	106%	106%	growth at 10 µM (HOP-62): 90%; growth at 10 µM (MCF7): 89.5%; growth at 10 µM (PC-3): 81.3%
N=c1scc(-c2ccc(Cl)cc2)n1CC(=O)N1CCOCC1	83.2%	84.4%	78.7%	75.5%	113%	70.9%	104%	3.73 µM	89.9%	1.06 µM	69.2%	94.7%	101%	87.4%	101%	108%	95.6%	85.9%	94.2%	107%	growth at 10 µM (HOP-62): 98.5%; growth at 10 µM (MCF7): 86.8%; growth at 10 µM (PC-3): 79.2%
